# Only some compounds are listed: those with a hit (about 2.9% of all), similar ones and a draw of the others.
# Apaf-1 inh: human Apaf-1 inhibition; inhibition, % at 20 µM; actives 0.71% (n = 330,000); O14727; AID 489030; reconstituted apoptosome caspase-3 activity, DEVD-Rh110 fluorescence; active means inhibition of at least 40% at 20 µM;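 further: plate controls were DMSO wells for no effect and DEVD-CHO caspase inhibitor wells for full effect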
#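 Material: reconstituted apoptosome with Apaf-1, cytochrome c, caspase-9, procaspase-3, dATP; medium: pH 7.5 Hepes buffer with CHAPS, BSA, DTT; also added: cytochrome c and DEVD-Rh110 substrate; timing: 30 min plus 50 min, RT; signal: Rh110 fluorescence intensity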
# PfGluPho inh: PfG6PD (Plasmodium falciparum) enzyme inhibition. PfGluPho enzyme, NADPH resazurin-diaphorase fluorescence. inhibition, % at 20 µM. actives 0.78% (n = 350,000). AID 504690;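 active means inhibition reaching at least a set limit at 20 µM in the primary screen, cut at about 59% in these data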;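 further: 0% = DMSO wells with substrate and 100% = DMSO wells lacking glucose-6-phosphate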
# UBC13 inh: inhibitors of human UBC13 polyubiquitin chain formation. TR-FRET. inhibition, % at 20 µM. actives 0.47% (n = 330,000); in the data active means inhibition above about 45%, passing the limit was not always enough
# ZTA DNA inh: blocks Epstein-Barr virus ZTA, an EBNA-1 counter-screen; AID 2234; P03206; inhibition, % at 11 µM; actives 0.15% (n = 320,000); ZTA-DNA binding, fluorescence polarization; in the data active means inhibition above about 33%
# Target sequence (P03206 whole entry, looked up): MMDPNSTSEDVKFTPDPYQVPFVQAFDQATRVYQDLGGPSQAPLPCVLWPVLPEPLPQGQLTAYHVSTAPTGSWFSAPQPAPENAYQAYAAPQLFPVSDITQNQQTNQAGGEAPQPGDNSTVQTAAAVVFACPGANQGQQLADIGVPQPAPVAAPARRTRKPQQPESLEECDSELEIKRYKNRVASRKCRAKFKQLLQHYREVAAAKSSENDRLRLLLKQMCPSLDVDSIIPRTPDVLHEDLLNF
# M18AAP inhibitor: blocks P. falciparum M18 aspartyl aminopeptidase | recombinant PfM18AAP, H-Glu-NHMec fluorogenic cleavage | inhibition, % at 7.35 µM | actives 1.2% (n = 290,000) | AID 1822;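 active means inhibition above the campaign mean inhibition over all tested compounds plus 3 SD, cut at about 28% in these data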;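 further: 0% = plate median of test compound wells and 100% = 2 mM ZnCl2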
# EBNA-1 inh: blocks EBNA-1 binding to DNA; inhibition, % at 14.8 µM; EBNA-1 DNA binding, fluorescence polarization; actives 0.34% (n = 300,000); in the data active means inhibition above about 28%
# Casp3 UBC13 ctr: inhibits human caspase-3 in UBC13 counter-screen | shares compounds with UBC13 inh | Recombinant caspase-3, Caspase-Glo 3/7 luminescence, 60 min | inhibition, % at 20 µM | actives 4% (n = 1,400);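 active means mean inhibition across replicates above about 26%, limit read from the data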;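 further: plate controls were DMSO with caspase-3 for no effect and DMSO wells lacking enzyme for full effect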
# Target sequence (P42574 whole entry, looked up): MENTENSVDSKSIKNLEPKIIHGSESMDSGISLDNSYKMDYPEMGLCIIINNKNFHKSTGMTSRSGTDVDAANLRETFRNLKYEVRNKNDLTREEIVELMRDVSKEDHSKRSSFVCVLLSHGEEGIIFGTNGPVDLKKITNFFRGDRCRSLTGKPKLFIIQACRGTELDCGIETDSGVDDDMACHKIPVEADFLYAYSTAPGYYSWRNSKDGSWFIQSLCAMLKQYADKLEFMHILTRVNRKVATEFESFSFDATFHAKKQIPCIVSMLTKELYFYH
# UBC13 confirm: confirmation of human UBC13 polyubiquitin inhibitors; shares compounds with UBC13 inh; UBC13 polyubiquitination, TR-FRET, biochemical; inhibition, % at 10 µM; actives 68% (n = 1,400); in the data active means inhibition above about 45%
# Apaf-1 inh conf: confirmation of Apaf-1 inhibitors | actives 25% (n = 1,800) | inhibition, % at 20 µM | shares compounds with Apaf-1 inh | reconstituted apoptosome, caspase-3 DEVD-Rh110 fluorescence;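 active means mean inhibition of at least 40% at 20 µM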;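 further: plate controls were DMSO wells for no effect and DEVD-CHO caspase inhibitor control wells for full effect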
# Rh110 interf inh: interferes with Rh110 fluorescence, flagging false Apaf-1 inhibitors; shares compounds with Apaf-1 inh; Rh110 fluorescence interference, quenched caspase reaction; activation (fluorescence interference), % at 20 µM; 1,800 tested, under 10 active;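 active means signal rise of 40% or more at 20 µM, treated as a fluorescence artifact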
# Fluor interf inh: counter-screen for Apaf-1 inhibitors: fluorescence interference, dose response | shares compounds with Apaf-1 inh | IC50, µM | fluorescence interference counterscreen, Apaf-1 assay format | 460 tested, under 10 active; call rule not given here
# * hit, by the source's call; i = inactive; . = no result shown.
SMILES,Apaf-1 inh,PfGluPho inh,UBC13 inh,ZTA DNA inh,M18AAP inhibitor,EBNA-1 inh,Casp3 UBC13 ctr,UBC13 confirm,Apaf-1 inh conf,Rh110 interf inh,others
CC(C)OCCCNC(=O)c1c(N)n(CC2CCCO2)c2nc3ccccc3nc12 (configuration not stated),94*,36,-4,19,6,13,.,.,30,17,
O=[N+]([O-])c1ccc(N2CCCC2)c2ccncc12,34,32,i,-7,6,-7,.,.,.,.,
Cc1cc(OC(C)C(=O)N[C@H](C(=O)O)c2ccccc2)c2c3c(c(=O)oc2c1)CCC3 (some centres not stated),10,1,6,8,3,0,.,.,.,.,
NC(N)=N/N=C/c1cn(-c2ccccc2)nc1-c1cccs1,41*,4,79*,-2,6,-2,2,85*,14,15,
Cc1ccccc1NC(=NCCCN1CC1)Nc1ccccc1C,.,39,.,.,.,.,.,.,.,.,
COCCCNC(=O)c1c(NC(=O)c2ccccc2)n(Cc2ccccc2)c2nc3ccccc3nc12,33,-2,49*,4,4,-3,-1,37,.,.,
COC(=O)C1=C(c2ccccc2)C[C@@H]2CC[C@H]1N2C(=O)NCCNC(C)=O,-1,-9,-7,1,.,8,.,.,.,.,
COc1cc2c(c(OC)c1OC)-c1ccc(O)c(=O)cc1[C@@H](N)CC2,-5,-13,100*,-11,.,-14,1,93*,.,.,
CC(C)CCn1c(N)c(C(=O)OCC2CCCO2)c2nc3ccccc3nc21 (configuration not stated),41*,13,12,7,3,-2,.,.,18,0,
O=[N+]([O-])c1ccccc1-c1cc(-c2ccccc2)cc(-c2ccccc2)[n+]1Cc1ccccc1Cl,53*,-5,38,-35,.,-9,.,.,20,9,
CN1CCN2c3ccccc3CC3(C(=O)N(C)C(=O)N(C)C3=O)C2C1 (configuration not stated),-14,6,0,0,-3,5,.,.,.,.,
O=c1c2ccccc2nc(-c2cccs2)n1-c1ccccc1,14,-18,6,-3,-4,-6,.,.,.,.,
COC(=O)C1=C(c2ccc(OCc3ccccc3)cc2)C[C@@H]2CC[C@H]1N2C(=O)NC1CCN(Cc2ccccc2)CC1,58*,11,55*,13,.,.,-3,30,23,10,
NC(N)=Nc1ccc2[nH]c3c(c2c1)C[C@@]1(O)[C@H]2Cc4ccc(O)c5c4[C@@]1(CCN2CC1CC1)[C@H]3O5,-27,97*,53*,6,.,4,-6,11,.,.,
Nc1ccncc1Cl,-8,-1,13,10,-7,5,.,.,.,.,
CCCCn1c(N)c(C(=O)OCCOC)c2nc3ccccc3nc21,24,7,2,7,2,8,.,.,.,.,
CCCCCCCSc1cc(OC)c(CCNC)cc1OC,25,-3,51*,-2,1,-5,-2,62*,.,.,
CCCCCn1cc(C(=O)C(=O)N2CCOCC2)c2ccccc21,6,7,24,-12,-10,1,.,.,.,.,
O=[N+]([O-])c1ccc(NC2CCN(Cc3ccccc3)CC2)c2ccncc12,74*,16,-106,1,6,14,.,.,21,9,
COC(=O)C1=C(c2ccc(OC)c(OC)c2)C[C@@H]2CC[C@H]1N2C(=O)NCc1ccc(F)cc1,7,-8,-2,10,.,.,.,.,.,.,
CCCCCSc1cc(OC)c(CCNC)cc1OC,8,8,20,0,11,-14,.,.,.,.,
Oc1ccc2c3c1O[C@H]1[C@@H](O)CC[C@@]4(O)[C@@H](C2)N(CC2CCC2)CC[C@]314,-11,0,12,6,.,-3,.,.,.,.,
COc1ccccc1CCNCc1cccc(C(F)(F)F)c1,-5,9,52*,-5,-12,3,0,10,.,.,
CN1CCN(C(=O)COc2ccc(S(=O)(=O)NC3CCCCC3)cc2Cl)CC1,-11,3,6,16,4,1,.,.,.,.,
Nc1c2c(nc3ccccc13)CCN(Cc1ccccc1)C2,10,-4,-73,0,25,3,.,.,.,.,
SMILES,Apaf-1 inh,PfGluPho inh,UBC13 inh,ZTA DNA inh,M18AAP inhibitor,EBNA-1 inh,Casp3 UBC13 ctr,UBC13 confirm,Apaf-1 inh conf,Rh110 interf inh,others
CCCNC(=O)c1c(N)n(CC2CCCO2)c2nc3ccccc3nc12 (configuration not stated),93*,27,0,-10,0,-11,.,.,44*,8,Fluor interf inh=>100
O=C(C(=O)N1CCOCC1)c1cn(Cc2ccccc2Cl)c2ccccc12,4,-14,54*,-1,-15,-2,-2,53*,.,.,
CC12CNCC(C)(CNC1)C2O (configuration not stated),28,13,57*,-4,-13,5,0,1,.,.,
Nc1cc(Cl)c2nonc2c1[N+](=O)[O-],.,46,.,0,4,-8,.,.,.,.,
CCN1CCN(Cc2cccnc2)CC1,-4,-10,0,-8,-1,3,.,.,.,.,
CC(C)OC(=O)c1c(N)n(CC2CCCO2)c2nc3ccccc3nc12 (configuration not stated),81*,22,0,9,-7,-2,.,.,11,5,
CC[n+]1c(-c2ccccc2)c2cc(N)ccc2c2ccc(N)cc21,.,50,.,.,.,.,.,.,.,.,
Nc1cc2nc3ccccc3nc2cc1N,62*,39,-118,-12,11,5,.,.,51*,-9,Fluor interf inh=>100
C/C=C1\CN2[C@H]3C[C@@]45c6ccccc6N(C)[C@H]4[C@@H]2CC1C3[C@H]5O (some centres not stated),3,-2,-3,8,.,8,.,.,.,.,
Nc1c(C(=O)OC2CCCCC2)c2nc3ccccc3nc2n1CC1CCCO1 (configuration not stated),32,16,10,16,-1,12,.,.,.,.,
O=[N+]([O-])c1ccc(NC2CCCC2)c2ccncc12,42*,21,-190,5,-6,-15,.,.,15,2,
CCN(CC)CCNC(=O)c1c(O)c2ccccc2n(Cc2ccccc2)c1=O,17,9,43,-11,-4,-8,.,.,.,.,
O=C(C(=O)N1CCOCC1)c1cn(Cc2ccc(F)cc2)c2ccccc12,0,13,45*,-2,-1,4,-4,42,.,.,

# Assay outcomes (PubChem)
